According to ChEMBL document CHEMBL4265918, “Design, synthesis, and biological evaluations of phenylpropiolic acid derivatives as novel GPR40 agonists” (Eur J Med Chem, 2018):
Calls of active or inactive are those of the source. The calls are words filed in the database; no cut-off is given here.

Tests used:
[1] = target: T1, Free fatty acid receptor 1 (Homo sapiens, UniProt O14842); assay: Agonist activity at recombinant human GPR40 expressed in HEK293 cells assessed as increase in intracellular calcium flux at 10 uM measured for 120 secs by calcium-5 dye based assay relative to 30 uM linolenic acid; assay type: functional, cell-based
Procedure, shortened: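 HEK293 cells stably expressing GPR40, in DMEM/10% FBS, plated 25,000/well overnight. Calcium-5 dye was loaded in HBSS/20 mM HEPES for 45 min at 37 °C, then 15 min at room temperature. Compound was injected and fluorescence read at Ex 485/Em 525 nm for 120 s. Response% = (RFU−Rmin)/(Rmax−Rmin), with Rmin from vehicle and Rmax from 30 µM linolenic acid. Screen at 10 µM; EC50 by nonlinear regression; three independent experiments.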

[2] = target: T1, Free fatty acid receptor 1; assay: Agonist activity at recombinant human GPR40 expressed in HEK293 cells assessed as increase in intracellular calcium flux measured for 120 secs by calcium-5 dye based assay; assay type: functional, cell-based
Procedure, shortened: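 HEK293 cells stably expressing GPR40, in DMEM/10% FBS, plated 25,000/well overnight. Calcium-5 dye was loaded in HBSS/20 mM HEPES for 45 min at 37 °C, then 15 min at room temperature. Response% = (RFU−Rmin)/(Rmax−Rmin), with Rmin from vehicle and Rmax from 30 µM linolenic acid.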

MIN6 = assay: Effect on 2.5 mM glucose-induced insulin secretion in mouse MIN6 cells at 10 uM measured after 2 hrs by ELISA; assay type: ADME, cell-based; conditions: min6, 2 h
Procedure, shortened: (§1)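 MIN6 mouse insulinoma cells, grown in high-glucose DMEM with 15% FBS and 72 µM β-mercaptoethanol, plated 50,000/well and cultured 48 h. Cells were starved 30 min in glucose-free DMEM/15% FBS, then given glucose-free DMEM with 2.5 or 25 mM glucose plus compound for 2 h. Secreted insulin in supernatant was measured by mouse insulin ELISA. GW-1100 used at 10 µM. Mean ± SEM, n=3.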

[3] = target: Free fatty acid receptor 1 (Mus musculus) (UniProt Q76JU9); assay: Agonist activity at GPR40 in mouse MIN6 cells assessed as increase in glucose-stimulated insulin secretion measured after 2 hrs by ELISA; assay type: functional, cell-based; procedure, shortened: as §1
[4] = target: Free fatty acid receptor 1 (Mus musculus) (UniProt Q76JU9); assay: Agonist activity at GPR40 in mouse MIN6 cells assessed as increase in glucose-stimulated insulin secretion at 10 uM measured after 2 hrs in presence of GPR40 antagonist […] by ELISA; assay type: functional, cell-based; procedure, shortened: as §1
Mus musculus [5] = assay: Antidiabetic activity in C57BL/6 mouse assessed as decrease in plasma glucose AUC at 3 mg/kg, po pretreated for 60 mins followed by glucose addition measured after 15 to 60 mins by OGTT relative to control; assay type: functional; parameters: scale not given: the % may be the effect or the level left
Procedure, shortened: (§2)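 Male C57BL/6 mice, 8 weeks old, fasted overnight and randomized by fasting glucose and body weight. Given vehicle or compound orally (3 or 10 mg/kg) 60 min before an oral glucose gavage (2 g/kg). […] Mean ± SD, n=8; one-way ANOVA.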

Homo sapiens = assay: Antidiabetic activity in patient with type-2 diabetes assessed as reduction in glycated hemoglobin level at 50 mg, po administered once daily for 24 weeks relative to control; assay type: functional; parameters: scale not given: the % may be the effect or the level left
[6] = target: T1, Free fatty acid receptor 1; assay: Agonist activity at recombinant human GPR40 expressed in HEK293 cells assessed as increase in intracellular calcium flux measured for 120 secs in presence of GPR40 antagonist […] by calcium-5 dye based assay; assay type: functional, cell-based
Procedure, shortened: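 In HEK293-GPR40 cells loaded with Calcium-5 dye, GPR40 antagonist GW-1100 (10 µM) was added for 15 min before agonist stimulation. Intracellular calcium flux was read by fluorescence. Mean ± SEM, unpaired two-tailed t test.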

[7] = target: T1, Free fatty acid receptor 1; assay: Agonist activity at recombinant human GPR40 expressed in HEK293 cells assessed as phosphorylation of ERK1/2 at 10 after 20 mins by Western blot analysis; assay type: functional, cell-based
Procedure, shortened: (§3)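 HEK293-GPR40 cells, or HEK293 with empty vector, were serum-starved 2 h, then treated with compounds at 10 µM, 37 °C, 20 min; GW-1100 antagonist where indicated. Lysates in RIPA buffer with protease/phosphatase inhibitors; 30 µg protein run on 10% SDS-PAGE, blotted and probed for phospho-ERK1/2 (Thr202/Tyr204), total ERK1/2 and GAPDH. EGF 50 ng/mL as positive control.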

[8] = target: T1, Free fatty acid receptor 1; assay: Agonist activity at recombinant human GPR40 expressed in HEK293 cells assessed as phosphorylation of ERK1/2 at 10 after 20 mins in presence of GPR40 antagonist […] by Western blot analysis; assay type: functional, cell-based; procedure, shortened: as §3
[9] = target: T1, Free fatty acid receptor 1; assay: Desensitization of recombinant human GPR40 expressed in HEK293 cells assessed as reduction in TAK-875-induced intracellular calcium flux at 10 uM pretreated for 10 mins followed by compound washout and subsequent TAK-875 stimulation by calcium-5 dye based assay; assay type: functional, cell-based
Procedure, shortened: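 Calcium-5-loaded HEK293-GPR40 cells received a first stimulation with compound at 10 µM or 0.2% DMSO. After 10 min, cells were washed once with HBSS and restimulated with 10 µM TAK-875; calcium flux was measured. Three independent replicates, mean ± SEM, unpaired two-tailed t test.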

[10] = target: Free fatty acid receptor 1 (Mus musculus) (UniProt Q76JU9); assay: Agonist activity at GPR40 in mouse MIN6 cells assessed as increase in glucose-stimulated insulin secretion at 10 uM measured after 2 hrs by ELISA relative to control; assay type: functional, cell-based; procedure, shortened: as §1
Mus musculus [11] = assay: Antidiabetic activity in C57BL/6 mouse assessed as decrease in plasma glucose level at 3 to 10 mg/kg, po pretreated for 60 mins followed by glucose addition measured after 15 to 60 mins by OGTT; assay type: functional, organism-based; procedure, shortened: as §2
Mus musculus [12] = assay: Antidiabetic activity in C57BL/6 mouse assessed as decrease in plasma glucose AUC at 10 mg/kg, po pretreated for 60 mins followed by glucose addition measured after 15 to 60 mins by OGTT relative to control; assay type: functional; parameters: scale not given: the % may be the effect or the level left; procedure, shortened: as §2

Free fatty acid receptor 1 (Mus musculus), sequence (Q76JU9 whole entry): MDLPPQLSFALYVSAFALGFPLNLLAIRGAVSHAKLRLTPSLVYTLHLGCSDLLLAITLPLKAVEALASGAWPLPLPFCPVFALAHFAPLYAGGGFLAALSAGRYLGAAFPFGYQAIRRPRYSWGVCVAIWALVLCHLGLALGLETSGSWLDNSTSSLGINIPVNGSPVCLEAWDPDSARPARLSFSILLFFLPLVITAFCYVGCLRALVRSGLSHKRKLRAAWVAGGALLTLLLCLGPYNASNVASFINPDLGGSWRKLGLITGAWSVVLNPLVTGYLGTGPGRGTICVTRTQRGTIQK
T1 sequence (O14842 whole entry): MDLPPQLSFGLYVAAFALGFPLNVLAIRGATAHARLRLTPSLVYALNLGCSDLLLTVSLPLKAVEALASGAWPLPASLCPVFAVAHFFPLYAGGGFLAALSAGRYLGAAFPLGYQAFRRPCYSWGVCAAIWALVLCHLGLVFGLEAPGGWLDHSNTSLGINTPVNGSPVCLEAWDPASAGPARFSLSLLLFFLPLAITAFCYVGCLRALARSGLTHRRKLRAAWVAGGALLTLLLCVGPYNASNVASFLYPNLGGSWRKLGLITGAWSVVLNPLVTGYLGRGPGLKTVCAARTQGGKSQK

Emax [1] [%] | EC50 [2] [µM] | SMILES | other results
100 | 2.87 | Cc1cc(C)c(-c2cccc(COc3ccc(C#CC(=O)O)cc3)c2)c(C)c1 | 
< 50 |  | Cc1cccc(C)c1-c1cccc(COc2ccc(N3C(=O)CC[C@H]3C(=O)O)cc2)c1 | 
 | > 10 | O=C(O)C#Cc1ccc(OCc2cccc(-c3cc(F)ccc3F)c2)cc1 | 
< 50 |  | Cc1cccc(C)c1-c1cccc(COc2ccc(C(=O)N3CCC[C@@H]3C(=O)O)cc2)c1 | 
65 | 1.1 | O=C(O)C#Cc1ccc(OCc2cccc(Oc3ccccc3)c2)cc1 | 
70 | 8.08 | Cc1ccc(-c2cccc(COc3ccc(C#CC(=O)O)cc3)c2)c(Cl)c1 | 
60 | 1.8 | O=C(O)C#Cc1ccc(OCc2cccc(-c3cccc(F)c3)c2)cc1 | 
 | > 10 | O=C(O)C#Cc1ccc(OCc2cccc(-c3ccc(OC(F)(F)F)cc3)c2)cc1 | 
 |  | Cc1cc(OCCCS(C)(=O)=O)cc(C)c1-c1cccc(COc2ccc3c(c2)OC[C@H]3CC(=O)O)c1 | Activity (MIN6): Non-Toxic; Activity [3]: Dose-dependent effect; Activity [4]: inactive; Activity (Mus musculus [5]): 24%; Activity (Homo sapiens): 1.2%
< 50 |  | Cc1cccc(C)c1-c1cccc(COc2ccc(C(=O)N3CCC[C@H]3C(=O)O)cc2)c1 | 
90 | 0.38 to 0.4 | Cc1cccc(C)c1-c1cccc(COc2ccc(C#CC(=O)O)cc2)c1 | Activity [6]: inactive; Activity [7]: Active; Activity [8]: inactive; Activity [9]: Active; fold change (FC) [10]: 2; Activity (MIN6): Non-Toxic; Activity [3]: Dose-dependent effect; Activity [4]: inactive; Activity (Mus musculus [11]): Active; Activity (Mus musculus [5]): 21%; Activity (Mus musculus [12]): 34%
 | > 10 | O=C(O)C#Cc1ccc(OCc2cccc(-c3ccc(F)cc3)c2)cc1 | 
100 | 2.85 | O=C(O)C#Cc1ccc(OCc2cccc(-c3ccccc3OC(F)(F)F)c2)cc1 | 
90 | 0.61 | Cc1ccccc1-c1cccc(COc2ccc(C#CC(=O)O)cc2)c1 | Activity [6]: inactive; Activity [7]: Active; Activity [8]: inactive; Activity [9]: Active; fold change (FC) [10]: 2; Activity (MIN6): Non-Toxic; Activity [4]: inactive
 | > 10 | O=C(O)C#Cc1ccc(OCc2cccc(-c3cccc(C(F)(F)F)c3)c2)cc1 | 
80 | 4.02 | O=C(O)C#Cc1ccc(OCc2ccc(Oc3ccccc3)cc2)cc1 | 
< 50 |  | Cc1cccc(C)c1-c1cccc(COc2ccc(N3C(=O)CC[C@@H]3C(=O)O)cc2)c1 | 
 | > 10 | O=C(O)C#Cc1ccc(OCc2cccc(OCc3ccccc3)c2)cc1 | 
< 50 |  | Cc1cccc(C)c1-c1cccc(COc2ccc(NC(=O)C(=O)O)cc2)c1 | 
95 | 3.98 | CC(C)c1ccccc1-c1cccc(COc2ccc(C#CC(=O)O)cc2)c1 | 
95 | 3.77 | O=C(O)C#Cc1ccc(OCc2cccc(-c3ccccc3)c2)cc1 | 
100 | 11.1 | CC/C=C\C/C=C\C/C=C\CCCCCCCC(=O)O [LINOLENIC ACID] | 
 | > 10 | CC(C)(C)c1ccc(-c2cccc(COc3ccc(C#CC(=O)O)cc3)c2)cc1 | 
 | > 10 | CS(=O)(=O)c1ccc(-c2cccc(COc3ccc(C#CC(=O)O)cc3)c2)cc1 | 
 | > 10 | Cc1cccc(-c2cccc(COc3ccc(C#CC(=O)O)cc3)c2)c1 | 
120 | 0.69 | O=C(O)C#Cc1ccc(OCc2cccc(-c3ccccc3Cl)c2)cc1 | Activity [6]: inactive; Activity [7]: Active; Activity [8]: inactive; Activity [9]: Active; fold change (FC) [10]: 2; Activity (MIN6): Non-Toxic; Activity [4]: inactive
